Data: ChEMBL document CHEMBL1152809, “Structure-activity relationships of orotidine-5'-monophosphate decarboxylase inhibitors as anticancer agents” (J Med Chem, 2009)
The source made the active and inactive calls. The calls are words filed in the database; no cut-off is given here.

Key:
[1] = molecular target: T1, Uridine 5'-monophosphate synthase (Homo sapiens, UniProt P11172); experiment: (§1) Irreversible inhibition of human ODCase
T1 sequence (P11172 whole entry): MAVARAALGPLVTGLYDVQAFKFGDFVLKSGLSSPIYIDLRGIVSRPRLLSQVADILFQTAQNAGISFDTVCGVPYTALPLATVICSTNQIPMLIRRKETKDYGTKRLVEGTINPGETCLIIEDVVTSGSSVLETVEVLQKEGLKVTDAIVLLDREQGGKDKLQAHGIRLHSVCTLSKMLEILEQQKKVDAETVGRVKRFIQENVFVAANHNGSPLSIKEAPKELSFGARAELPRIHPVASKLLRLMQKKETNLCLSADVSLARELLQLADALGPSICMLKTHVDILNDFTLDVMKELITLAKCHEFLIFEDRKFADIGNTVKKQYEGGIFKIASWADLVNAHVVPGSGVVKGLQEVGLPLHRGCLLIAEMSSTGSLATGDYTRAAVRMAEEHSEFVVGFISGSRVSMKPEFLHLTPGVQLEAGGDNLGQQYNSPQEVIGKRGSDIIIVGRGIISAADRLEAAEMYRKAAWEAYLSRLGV

[2] = molecular target: T2, Uridine 5'-monophosphate synthase (Homo sapiens) (UniProt P11172); experiment: as §1
T2 sequence (whole entry): T1 sequence (P11172 whole entry)

[3] = molecular target: Orotidine 5'-phosphate decarboxylase (Methanobacterium thermoautotrophicum, UniProt O26232); experiment: Reversible inhibition of Methanobacterium thermoautotrophicum ODCase; design: species or system Methanothermobacter thermautotrophicus
Procedure, shortened: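 Inhibitor levels span 0-1.0 µM up to 0-4.0 mM depending on compound. Rates from heat flow fitted to a competitive model for Ki; experiments in triplicate.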

SNB-19 = experiment: Antitumor activity against human SNB19 cells up to 50 uM after 3 days by WST1 assay; type: functional, cell-based
Procedure, shortened: (§2)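 Cell lines grown in Iscove's MDM with 5% FCS, 50 µM 2-mercaptoethanol, penicillin and streptomycin; suspension lines kept at 0.5-1.5 × 10^6 cells/mL, adherent lines subconfluent. Cells seeded in triplicate at 10^4 cells/100 µL. Compounds were dissolved in water and added immediately at 0 to 100 µM final. WST.1 read at 440 nm on day 3; IC50 taken from OD versus concentration plots.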

T47D = experiment: Antitumor activity against human T47D cells up to 50 uM after 3 days by WST1 assay; type: functional, cell-based; procedure, shortened: as §2
PC-3 = experiment: Antitumor activity against human PC3 cells up to 50 uM after 3 days by WST1 assay; type: functional, cell-based; procedure, shortened: as §2
OCI-AML2 = experiment: Antitumor activity against human OCI-AML2 cells after 3 days by WST1 assay; type: functional, cell-based; conditions: OCI-AML2, 72 h; procedure, shortened: as §2
MCF7 [4] = experiment: Antitumor activity against human MCF7 cells after 3 days by WST1 assay; type: functional, cell-based; conditions: MCF7, 72 h; procedure, shortened: as §2
[5] = Antitumor activity against human OCI-AML1 cells after 3 days by WST1 assay; type: functional, cell-based; conditions: ML1, 72 h; procedure, shortened: as §2
MDA-MB-468 = experiment: Antitumor activity against human MDA468 cells up to 50 uM after 3 days by WST1 assay; type: functional, cell-based; procedure, shortened: as §2
[6] = Cytotoxicity against human CCD-967 cells up to 50 uM after 3 days by WST1 assay; type: cell-based; conditions: ccd-967, 72 h
Procedure, shortened: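 Cells grown in Iscove's MDM with 5% FCS, 50 µM 2-mercaptoethanol and antibiotics, kept subconfluent if adherent. Seeded in triplicate at 10^4 cells/100 µL with compounds (in water) added at once, 0 to 100 µM final. WST.1 formazan read at 440 nm on day 3; IC50 from OD versus concentration.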

[7] = Antitumor activity against human MDA468 cells after 3 days by WST1 assay; type: functional, cell-based; conditions: MDA-MB-468, 72 h; procedure, shortened: as §2
COLO 205 = experiment: Antitumor activity against human COLO205 cells after 3 days by WST1 assay; type: functional, cell-based; conditions: for IC50: COLO 205, 72 h; procedure, shortened: as §2
Hs-578T = experiment: Antitumor activity against human Hs 578T cells up to 50 uM after 3 days by WST1 assay; type: functional, cell-based; procedure, shortened: as §2
MCF7 [8] = experiment: Antitumor activity against human MCF7 cells up to 50 uM after 3 days by WST1 assay; type: functional, cell-based; procedure, shortened: as §2
[9] = Antitumor activity against human OCI-LY7 cells after 3 days by WST1 assay; type: functional, cell-based; conditions: OCI-Ly7, 72 h; procedure, shortened: as §2
[10] = Antitumor activity against human OCI-My 2 cells after 3 days by WST1 assay; type: functional, cell-based; conditions: 72 h; procedure, shortened: as §2
[11] = Antitumor activity against human SKW3 cells after 3 days by WST1 assay; type: functional, cell-based; conditions: SKW3, 72 h; procedure, shortened: as §2
[12] = Antitumor activity against human LOX cells after 3 days by WST1 assay; type: functional, cell-based; conditions: 72 h; procedure, shortened: as §2
OVCAR-4 = experiment: Antitumor activity against human OVCAR4 cells after 3 days by WST1 assay; type: functional, cell-based; conditions: for IC50: OVCAR-4, 72 h; procedure, shortened: as §2
[13] = system: Methanothermobacter thermautotrophicus; experiment: (§3) Irreversible inhibition of Methanobacterium thermoautotrophicum ODCase
[14] = as §3; design: species or system Methanothermobacter thermautotrophicus
[15] = molecular target: T1, Uridine 5'-monophosphate synthase; experiment: Reversible inhibition of human ODCase
Procedure, shortened: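 Human ODCase at 60 nM in 50 mM Tris, 1 mM DTT, assayed by ITC at 37 °C. Enzyme mixed with inhibitor (stocks in 50 mM Tris pH 7.5) and the reaction started with OMP, 15 or 20 µM final. Inhibitor ranges from 0-1.0 µM up to 0-500 µM. Ki from direct fit of decarboxylation rates; triplicates.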

Sequence of Orotidine 5'-phosphate decarboxylase (O26232 whole entry): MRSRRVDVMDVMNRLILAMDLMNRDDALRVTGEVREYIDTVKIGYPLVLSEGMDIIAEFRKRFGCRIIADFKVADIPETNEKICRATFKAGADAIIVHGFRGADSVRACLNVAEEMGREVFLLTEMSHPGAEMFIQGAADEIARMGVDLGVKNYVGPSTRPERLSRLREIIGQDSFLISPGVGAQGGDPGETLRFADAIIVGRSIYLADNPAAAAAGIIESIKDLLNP

SMILES	Ki [3] [nM]	IC50 (OCI-AML2) [µM]	IC50 (MCF7 [4]) [µM]	IC50 (COLO 205) [µM]	IC50 (OVCAR-4) [µM]	Activity (SNB-19)	Activity (T47D)	Activity (PC-3)	IC50 [5] [µM]	Activity (MDA-MB-468)	Activity [6]	IC50 [7] [µM]	Activity (Hs-578T)	Activity (MCF7 [8])	IC50 [9] [µM]	IC50 [10] [µM]	IC50 [11] [µM]	IC50 [12] [µM]	other results
CN(C)c1cc(=O)[nH]c(=O)n1[C@@H]1O[C@H](CO)[C@@H](O)[C@H]1O		> 50	> 50	> 50	> 50	inactive	inactive	inactive	> 50	inactive	Not Active	> 50	inactive	inactive	> 50	> 50	> 50	> 50	
O=Cc1cc(=O)[nH]c(=O)n1[C@@H]1O[C@H](CO)[C@@H](O)[C@H]1O		> 50	> 50			inactive	inactive	inactive	> 50	inactive	Not Active	> 50	inactive	inactive	> 50	> 50	> 50	> 50	Activity (COLO 205): inactive; Activity (OVCAR-4): inactive
Nc1c(F)c(=O)[nH]c(=O)n1[C@@H]1O[C@H](COP(=O)(O)O)[C@@H](O)[C@H]1O	11400																		Ki [15]: 16.6 µM

More lines, main results first:

Ki [3] [nM]	IC50 (OCI-AML2) [µM]	IC50 (MCF7 [4]) [µM]	IC50 (COLO 205) [µM]	IC50 (OVCAR-4) [µM]	SMILES	Activity (SNB-19)	Activity (T47D)	Activity (PC-3)	IC50 [5] [µM]	Activity (MDA-MB-468)	Activity [6]	IC50 [7] [µM]	Activity (Hs-578T)	Activity (MCF7 [8])	IC50 [9] [µM]	IC50 [10] [µM]	IC50 [11] [µM]	IC50 [12] [µM]	other results
360					[N-]=[N+]=Nc1c(F)c(=O)[nH]c(=O)n1[C@@H]1O[C@H](COP(=O)(O)O)[C@@H](O)[C@H]1O														Ki [1]: 18.2 µM; Kinact [2]: 41 h⁻¹
200					[N-]=[N+]=Nc1cc(=O)[nH]c(=O)n1[C@@H]1O[C@H](COP(=O)(O)O)[C@@H](O)[C@H]1O														Kinact [13]: 61.2 h⁻¹; Ki [14]: 600 nM
	> 50	> 50	> 50	> 50	O=c1cc(O)n([C@@H]2O[C@H](COP(=O)(O)O)[C@@H](O)[C@H]2O)c(=O)[nH]1	inactive	inactive	inactive	> 50	inactive	Not Active	> 50	inactive	inactive	> 50	> 50	> 50	> 50	
